Data from ChEMBL document CHEMBL4689842, “EUbOPEN Chemogenomics Library wave 1” (2021).

Tests used:
Format in all cases: toxicity, cell-based
Fibroblast [1] = assay: Multiplex assay against human fibroblast
In short: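 On a CQ1 microscope at 37°C and 5% CO2, live cells were imaged after compound addition. They had been stained at seeding with Hoechst33342, BioTracker Green Microtubule Cytoskeleton Dye, MitoTracker Red and Annexin V Alexa Fluor 680. CellPathfinder machine-learning gating assigned cells to Hoechst high-intensity objects or normal cells, normal cells to healthy, pyknosed or fragmented nuclei, and pyknosed cells to mitotic or apoptotic. Tubulin, mitochondrial-mass and membrane-permeability phenotypes are per cents of healthy-nucleus cells.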

U2OS = assay: Incucyte cell viability with U2OS; details: human, 10 µM, compound concentration 10 uM; further: filed as whole numbers so only -1 and 0 and 1 occur
Fibroblast [2] = assay: Incucyte cell viability with human fibroblast; details: 10 µM, compound concentration 10 uM; further: filed as whole numbers so only -1 and 0 and 1 occur
[3] = 12 h, 1 µM, compound concentration 1 uM, replicate 1
[4] = 12 h, 1 µM, compound concentration 1 uM, replicate 2
[5] = 12 h, 10 µM, compound concentration 10 uM, replicate 1
[6] = 12 h, 10 µM, compound concentration 10 uM, replicate 2
[7] = 24 h, 1 µM, compound concentration 1 uM, replicate 1
[8] = 24 h, 1 µM, compound concentration 1 uM, replicate 2
[9] = 24 h, 10 µM, compound concentration 10 uM, replicate 1
[10] = 24 h, 10 µM, compound concentration 10 uM, replicate 2
[11] = 0 h, replicate number 1, timepoint 0 hours
[12] = 6 h, replicate number 2, timepoint 6 hours
[13] = 12 h, replicate number 1, timepoint 12 hours
[14] = 18 h, replicate number 1, timepoint 18 hours
[15] = 24 h, replicate number 1, timepoint 24 hours

## CNC(=O)c1cc(Oc2ccc(NC(=O)Nc3cc(C(C)(C)C)nn3-c3ccc4ncccc4c3)c(F)c2)ccn1 [REBASTINIB]
Fibroblast [1]; [3]
  Population Apoptotic (%): 90%
  Population Fragmented Nuclei (%): 24%
  Population Healthy Nuclei (%): 66%
  Population Hoechst High Intensity Objects (%): 10%
  Population Membrane Permeable-Phenotype (%): 4%
  Population Mitochondria Different-Phenotype (%): 2%
  Population Mitotic Cells (%): 10%
  Population Normal (%): 89%
  Population Pyknosed Nuclei (%): 9%
  Population Tubulin-Different-Phenotype (%): 4%
  Total Cell Count: 237
Fibroblast [1]; [4]
  Population Apoptotic (%): 40%
  Population Fragmented Nuclei (%): 56%
  Population Healthy Nuclei (%): 32%
  Population Hoechst High Intensity Objects (%): 38%
  Population Membrane Permeable-Phenotype (%): 26%
  Population Mitochondria Different-Phenotype (%): 6%
  Population Mitotic Cells (%): 60%
  Population Normal (%): 61%
  Population Pyknosed Nuclei (%): 10%
  Population Tubulin-Different-Phenotype (%): 26%
  Total Cell Count: 75
Fibroblast [1]; [5]
  Population Apoptotic (%): 59%
  Population Fragmented Nuclei (%): 20%
  Population Healthy Nuclei (%): 59%
  Population Hoechst High Intensity Objects (%): 8%
  Population Membrane Permeable-Phenotype (%): 10%
  Population Mitochondria Different-Phenotype (%): 16%
  Population Mitotic Cells (%): 40%
  Population Normal (%): 91%
  Population Pyknosed Nuclei (%): 19%
  Population Tubulin-Different-Phenotype (%): 44%
  Total Cell Count: 238
Fibroblast [1]; [6]
  Population Apoptotic (%): 85%
  Population Fragmented Nuclei (%): 54%
  Population Healthy Nuclei (%): 24%
  Population Hoechst High Intensity Objects (%): 45%
  Population Membrane Permeable-Phenotype (%): 0%
  Population Mitochondria Different-Phenotype (%): 37%
  Population Mitotic Cells (%): 14%
  Population Normal (%): 55%
  Population Pyknosed Nuclei (%): 21%
  Population Tubulin-Different-Phenotype (%): 50%
  Total Cell Count: 60
Fibroblast [1]; [7]
  Population Apoptotic (%): 83%
  Population Fragmented Nuclei (%): 24%
  Population Healthy Nuclei (%): 64%
  Population Hoechst High Intensity Objects (%): 12%
  Population Membrane Permeable-Phenotype (%): 2%
  Population Mitochondria Different-Phenotype (%): 2%
  Population Mitotic Cells (%): 16%
  Population Normal (%): 87%
  Population Pyknosed Nuclei (%): 11%
  Population Tubulin-Different-Phenotype (%): 3%
  Total Cell Count: 239
Fibroblast [1]; [8]
  Population Apoptotic (%): 33%
  Population Fragmented Nuclei (%): 56%
  Population Healthy Nuclei (%): 37%
  Population Hoechst High Intensity Objects (%): 30%
  Population Membrane Permeable-Phenotype (%): 5%
  Population Mitochondria Different-Phenotype (%): 10%
  Population Mitotic Cells (%): 66%
  Population Normal (%): 69%
  Population Pyknosed Nuclei (%): 5%
  Population Tubulin-Different-Phenotype (%): 31%
  Total Cell Count: 73
Fibroblast [1]; [9]
  Population Apoptotic (%): 52%
  Population Fragmented Nuclei (%): 24%
  Population Healthy Nuclei (%): 57%
  Population Hoechst High Intensity Objects (%): 14%
  Population Membrane Permeable-Phenotype (%): 4%
  Population Mitochondria Different-Phenotype (%): 28%
  Population Mitotic Cells (%): 47%
  Population Normal (%): 85%
  Population Pyknosed Nuclei (%): 17%
  Population Tubulin-Different-Phenotype (%): 54%
  Total Cell Count: 229
Fibroblast [1]; [10]
  Population Apoptotic (%): 70%
  Population Fragmented Nuclei (%): 52%
  Population Healthy Nuclei (%): 22%
  Population Hoechst High Intensity Objects (%): 33%
  Population Membrane Permeable-Phenotype (%): 33%
  Population Mitochondria Different-Phenotype (%): 44%
  Population Mitotic Cells (%): 30%
  Population Normal (%): 66%
  Population Pyknosed Nuclei (%): 25%
  Population Tubulin-Different-Phenotype (%): 44%
  Total Cell Count: 60
U2OS; [11]
  Growth Rate: 1
U2OS; 6 h, replicate number 1, timepoint 6 hours
  Growth Rate: 0
U2OS; [12]
  Growth Rate: 1
U2OS; [13]
  Growth Rate: 0
U2OS; [14]
  Growth Rate: 0
U2OS; [15]
  Growth Rate: 0
Fibroblast [2]; [11]
  Growth Rate: 0
Fibroblast [2]; [12]
  Growth Rate: 1
Fibroblast [2]; [13]
  Growth Rate: 0
Fibroblast [2]; [14]
  Growth Rate: 0
Fibroblast [2]; [15]
  Growth Rate: 0
